This note sets out measurements from ChEMBL document CHEMBL2163250, “Carbonylhydrazide-based molecular tongs inhibit wild-type and mutated HIV-1 protease dimerization” (J Med Chem, 2012).

Data set [1] has as its target Protease (Human immunodeficiency virus 1) (UniProt Q9YQ12). Put plainly: Inhibition of HIV1 protease dimerization expressed in Escherichia coli Rosetta(DE3) at 5 uM by 1-Anilino-8-naphthalene sulfonate-based fluorescent probe binding assay. In short, it runs like this: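 Recombinant PR (350 nM) in 100 mM sodium acetate, 1 M NaCl, 1 mM EDTA, pH 4.7, incubated at 25 °C with or without 5 μM inhibitor. ANS was then added at final 10–60 μM, with final DMSO 0.2% (v/v). Excitation 370 nm, emission 470 nm. Fluorescence was corrected for ANS plus inhibitor without enzyme, and each measurement was averaged over five reads.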

Data set [2] can be described thus: Half life of the compound in RPMI medium in presence of 20% fetal calf serum. Particulars: cattle, RPMI medium with 20% fetal calf serum. It is filed as physicochemical. In short, it runs like this:
(§1)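 Inhibitor incubated at 37 °C in RPMI culture medium with 20% fetal calf serum for up to 2 days. Incubations stopped with ethanol, cooled to 4 °C and centrifuged, and the supernatant analysed by HPLC. Half-life came from least-squares linear regression of a semilog plot of remaining inhibitor versus incubation time.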

The target of the next data set is Protease (Human immunodeficiency virus 1, UniProt Q9YQ12). Put plainly: Inhibition of HIV1 protease dimerization expressed in Escherichia coli Rosetta(DE3) using DABCYL-gamma-abu-Ser-Gln-Asn-Tyr-Pro-Ile-Val-Gln-EDANS as substrate by Zhang-Poorman kinetic analysis. The procedure, abridged: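 Recombinant PR expressed in E. coli Rosetta (DE3)pLysS from a pET-9 vector. Fluorogenic substrate at 5.2 μM (ex 340, em 490 nm) in 100 mM sodium acetate, 1 mM EDTA, 1 M NaCl, pH 4.7, 30 °C, final DMSO 3% (v/v). At least six enzyme concentrations (5.33–18.6 nM) and inhibitor 0.5–28 μM. Kid from Zhang–Poorman analysis, at least triplicate.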
Sequence of Protease (Q9YQ12 whole entry): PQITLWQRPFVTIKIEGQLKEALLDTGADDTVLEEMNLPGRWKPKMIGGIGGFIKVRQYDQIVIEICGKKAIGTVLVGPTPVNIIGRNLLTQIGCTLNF

Another data set is filed under the species Sus scrofa. Put plainly: Inhibition of […] using Abz-Thr-Ile-Nle-(p-NO2-Phe)-Gln-Arg-NH2 as substrate at 10 uM by fluorimetric analysis. In short, it runs like this:
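Pepsin from porcine gastric mucosa assayed fluorometrically in 10 mM NaHCOO, pH 3.5, with 20 μM Abz-Thr-Ile-Nle-(p-NO₂-Phe)-Gln-Arg-NH₂ substrate (Km 13.3 μM). Excitation 337 nm, emission 410 nm. Compounds were tested at 10 μM.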

In a further data set the target is T1, Renin (Homo sapiens) (UniProt P00797).
T1 sequence (whole entry): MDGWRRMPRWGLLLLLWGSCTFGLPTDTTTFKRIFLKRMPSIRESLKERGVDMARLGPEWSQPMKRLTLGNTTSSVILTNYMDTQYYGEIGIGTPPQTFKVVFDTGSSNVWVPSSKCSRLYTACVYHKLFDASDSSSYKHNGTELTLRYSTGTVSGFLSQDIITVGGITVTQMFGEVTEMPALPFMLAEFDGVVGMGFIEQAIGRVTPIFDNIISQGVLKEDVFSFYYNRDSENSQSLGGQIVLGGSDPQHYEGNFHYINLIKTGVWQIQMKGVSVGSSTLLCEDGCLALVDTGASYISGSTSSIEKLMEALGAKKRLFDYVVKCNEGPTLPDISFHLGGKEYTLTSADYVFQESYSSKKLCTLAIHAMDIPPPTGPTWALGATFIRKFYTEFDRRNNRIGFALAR
Nature of the data set: Inhibition of recombinant renin using Arg-Glu(EDANS)-Ile-His-Pro-Phe-His-Leu-Val-Ile-His-Thr-Lys-(DABCYL)-Arg as substrate at 10 uM by fluorimetric analysis. The procedure, abridged: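 Renin activity read fluorometrically with the EDANS/DABCYL substrate (Km 3.3 μM) at 5 μM in 50 mM Tris–HCl, 100 mM NaCl, 1 mM EDTA, pH 8.0. Excitation 340 nm, emission 500 nm. Compounds were tested at 10 μM.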

A short description of data set [3]: Inhibition of HIV1 protease MDR-HM mutant dimerization expressed in Escherichia coli Rosetta(DE3) using DABCYL-gamma-abu-Ser-Gln-Asn-Tyr-Pro-Ile-Val-Gln-EDANS as substrate by Zhang-Poorman kinetic analysis. Also noted: species or system Human immunodeficiency virus 1. In short, it runs like this:
(§2)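 Recombinant protease produced in E. coli Rosetta (DE3)pLysS from a pET-9 vector. Fluorimetric assay (ex 340, em 490 nm) run in 100 mM sodium acetate, 1 mM EDTA, 1 M NaCl, pH 4.7, at 30 °C with 3% (v/v) final DMSO. Substrate held at 5.2 μM, at least six enzyme concentrations (5.33−18.6 nM), inhibitor 0.5−28 μM. Kid derived from Zhang−Poorman analysis. At least triplicate.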

Data set [4] in a line: Inhibition of HIV1 protease ANAM-11 mutant dimerization expressed in Escherichia coli Rosetta(DE3) using DABCYL-gamma-abu-Ser-Gln-Asn-Tyr-Pro-Ile-Val-Gln-EDANS as substrate by Zhang-Poorman kinetic analysis. Also on record: species or system Human immunodeficiency virus 1. In short, it runs like this: as §2
The target in data set [5] is Protease (Human immunodeficiency virus 1) (UniProt Q9YQ12). Put plainly: Inhibition of HIV1 protease dimerization expressed in Escherichia coli Rosetta(DE3) using DABCYL-gamma-abu-Ser-Gln-Asn-Tyr-Pro-Ile-Val-Gln-EDANS as substrate at 28 uM by fluorimetric assay.
Sequence of Protease (Human immunodeficiency virus 1) (Q9YQ12 as listed by the source): as the sequence (Q9YQ12 whole entry) above
Data set [6] is described as follows: Solubility of the compound. In kind it is physicochemical.
The nature of data set [7]: Chemical stability in RPMI medium up to 48 hrs in presence of 20% fetal calf serum. In kind it is physicochemical. Conditions: cattle. The procedure, abridged: as §1

≈ marks a conversion by molar mass, not a printed value. Calls of active or inactive are those of the source. The rule behind the calls is not given here.

Consider `CC(=O)N[C@H](C(=O)N[C@H](C(=O)N[C@@H](CC(C)C)[C@@H](O)CC(=O)N[C@@H](C)C(=O)N[C@@H](CC(C)C)[C@@H](O)CC(=O)O)C(C)C)C(C)C`, for which the inhibition entry in [1] is “inactive”.

For the molecule `CC(C)CN(C[C@@H](O)[C@H](Cc1ccccc1)NC(=O)O[C@H]1CCOC1)S(=O)(=O)c1ccc(N)cc1`, the inhibition result in [1] is “inactive”.

With `COC(=O)[C@@H](NC(=O)[C@H](CC(C)C)NC(=O)[C@@H](NC(=O)CCCOc1ccc2ccc(OCCCC(=O)N[C@H](C(=O)NNC(=O)[C@@H](NC(=O)OC(C)(C)C)C(C)C)C(C)C)cc2c1)C(C)C)C(C)C`, the half-life in data set [2] is 24 h. The values for the Ki (on Protease; in data set [3]; in [4]) were 90 nM, 160 nM and 100 nM, respectively. For the same molecule, the inhibition result in [1] was “Active”. The inhibition result in the data set listed under Sus scrofa and on Renin (Homo sapiens) was “inactive” in each case.

With `CNC(=O)NNC(=O)NNC(=O)CCCOc1ccc2ccc(OCCCC(=O)NNC(=O)NNC(=O)NC)cc2c1`, in data set [5], the inhibition is 13%.

Consider `COC(=O)[C@@H](NC(=O)[C@H](CC(C)C)NC(=O)[C@@H](NC(=O)CCCOc1ccc2ccc(OCCCC(=O)N[C@H](C(=O)N[C@@H](CC(C)C)C(=O)N[C@H](C(=O)OC)C(C)C)C(C)C)cc2c1)C(C)C)C(C)C`, for which the affinity on Protease corresponds to a Ki of 560 nM. Further, in data set [1], the inhibition entry is “Active”.

On to `CC(C)(C)NC(=O)[C@@H]1C[C@@H]2CCCC[C@@H]2CN1C[C@@H](O)[C@H](Cc1ccccc1)NC(=O)[C@H](CC(N)=O)NC(=O)c1ccc2ccccc2n1`, for which the inhibition entry in [1] was “inactive”.

As for `CC(C)[C@H](NC(=O)CCCOc1ccc2ccc(OCCCC(=O)O)cc2c1)C(=O)NNC(=O)[C@@H](NC(=O)OC(C)(C)C)C(C)C`, the inhibition in [5] amounted to 0%.

For `CC(=O)NNC(=O)NNC(=O)CCNC(=O)CCCOc1ccc2ccc(OCCCC(=O)NCCC(=O)NNC(=O)NNC(C)=O)cc2c1`, in [5], the inhibition came out at 0%.

On to `CC(C)[C@H](NC(=O)NNC(=O)NNC(=O)CCCOc1ccc2ccc(OCCCC(=O)NNC(=O)NNC(=O)N[C@H](C(N)=O)C(C)C)cc2c1)C(N)=O`, for which the Ki at Protease turned out to be 700 nM; in data set [3], 1600 nM; in data set [4] it was 800 nM. Also, the inhibition result in the data set listed under Sus scrofa and at Renin (Homo sapiens) was “inactive” each time. Also, in [6], the solubility turned out to be 300 µg/mL (≈ 394 µM). Besides, in data set [7], the Stability result is “Stable”.

As to `COC(=O)CCNC(=O)NNC(=O)NNC(=O)CCCOc1ccc2ccc(OCCCC(=O)NNC(=O)NNC(=O)NCCC(=O)OC)cc2c1`, the inhibition in data set [5] is 0%.

As for `CC(=O)NNC(=O)NNC(=O)[C@@H](NC(=O)CCCOc1ccc2ccc(OCCCC(=O)N[C@H](C(=O)NNC(=O)NNC(C)=O)C(C)C)cc2c1)C(C)C`, the inhibition in data set [5] amounted to 21%.

On to `COC(=O)[C@@H](NC(=O)[C@H](CC(C)C)NC(=O)[C@@H](NC(=O)CCCOc1ccc2ccc(OCCCC(=O)NNC(=O)NNC(=O)N[C@H](C(N)=O)C(C)C)cc2c1)C(C)C)C(C)C`, for which the half-life in data set [2] is 24 h. Also, the Ki at Protease is 150 nM; in [3] it was 270 nM; in data set [4] it was 170 nM. Also, in data set [1], the inhibition result is “Active”. Besides, the inhibition result in the data set filed under Sus scrofa and on Renin (Homo sapiens) was “inactive” in each case.

In data set [5], `CC(=O)NNC(=O)NNC(=O)[C@H](CCCCNC(=O)CCCOc1ccc2ccc(OCCCC(=O)NCCCC[C@H](NC(=O)OC(C)(C)C)C(=O)NNC(=O)NNC(C)=O)cc2c1)NC(=O)OC(C)(C)C` had an inhibition of 0%.

Consider `CC(C)[C@H](NC(=O)CCCOc1ccc2ccc(OCCCC(=O)N[C@H](C(=O)NNC(=O)[C@@H](NC(=O)OC(C)(C)C)C(C)C)C(C)C)cc2c1)C(=O)NNC(=O)[C@@H](NC(=O)OC(C)(C)C)C(C)C`, for which the Ki on Protease stood at 50 nM; in data set [3] it was 160 nM; in data set [4], 80 nM. The inhibition entry in data set [1] is “Active”. For the same molecule, the inhibition result in the data set listed under Sus scrofa and at Renin (Homo sapiens) was “inactive” throughout. In addition, the Stability result in data set [7] is reported as “Stable”.

In general, inhibition refers to the percentage by which the read-out fell short of the control. One may read the half-life as how long it takes for the measured level to halve. What is called Ki is a measure of affinity in units of concentration, obtained from inhibition or displacement. Low values mean tighter binding, high ones weaker binding. One may read the solubility as the concentration that dissolves in the medium under given conditions. The low end stands for little dissolved substance, the high end for much dissolved substance.
